From ChEMBL document CHEMBL1153417, “5,7,8-Trimethyl-benzopyran and 5,7,8-trimethyl-1,4-benzoxazine aminoamide derivatives as novel antiarrhythmics against ischemia-reperfusion injury” (J Med Chem, 2009)
Active and inactive are the calls of the source. The calls are words filed in the database; no cut-off is given here.

Columns and labels:
Heart [1] = experiment: Antiarrhythmic activity in ischemia-reperfusion injury exposed Wistar rat heart assessed as arrhythmia score at 1 uM; assay type: functional
Method in brief: (§1)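 Rat hearts were taken under pentobarbital (30-40 mg per animal) after iv heparin. They were perfused by Langendorff at 90 cm H2O with oxygenated KHB buffer (pH 7.2, 11 mmol l-1 glucose) at 37 °C. After 20 min equilibration came 15 min ischemia (glucose-free KHB with 10 mM Tris-HCl, N2-equilibrated), then 60 min reperfusion. Compound was present for the last 5 min of ischemia and through reperfusion; n = 3-5.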

[2] = Electrophysiological effect in New Zealand rabbit right ventricular papillary muscle assessed as maximal rate of depolarization at 5 uM at 1 Hz stimulation frequency; assay type: functional, Oryctolagus cuniculus, Muscle tissue
Method in brief: (§2)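 Right ventricular papillary muscle tips were superfused at 37 °C with bicarbonate solution (pH 7.35-7.40, 95% O2/5% CO2). They were paced at 1 Hz (1000 ms cycle length) with 1 ms constant-current pulses through a bipolar platinum electrode. Transmembrane potentials were recorded by conventional microelectrodes, and RP, CT, APA, Vmax, APD50 and APD90 were measured automatically.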

[3] = Electrophysiological effect in New Zealand rabbit right ventricular papillary muscle assessed as action potential duration measured at 90% repolarization at 5 uM at 1 Hz stimulation frequency; assay type: functional, Oryctolagus cuniculus, Muscle tissue; method in brief: as §2
Oryctolagus cuniculus [4] = species on record: Oryctolagus cuniculus; experiment: Electrophysiological effect in New Zealand rabbit right ventricular papillary muscle assessed as resting membrane potential at 5 uM at 1 Hz stimulation frequency; assay type: functional, tissue-based; details: Muscle tissue; method in brief: as §2
[5] = Electrophysiological effect in New Zealand rabbit right ventricular papillary muscle assessed as action potential duration measured at 50% repolarization at 5 uM at 1 Hz stimulation frequency; assay type: functional, Oryctolagus cuniculus, Muscle tissue; method in brief: as §2
Heart [6] = experiment: Antioxidant activity in ischemia-reperfusion injury exposed Wistar rat heart assessed as reduction of malondialdehyde level at 2 uM by thiobarbituric acid test relative to control; assay type: functional; parameters: scale not given: the % may be the effect or the level left; method in brief: as §1
[7] = Electrophysiological effect in New Zealand rabbit right ventricular papillary muscle assessed as action potential amplitude at 5 uM at 1 Hz stimulation frequency; assay type: functional, Oryctolagus cuniculus, Muscle tissue; method in brief: as §2
Heart [8] = experiment: Antiarrhythmic activity in ischemia-reperfusion injury exposed Wistar rat heart assessed as premature ventricular beats at 1 uM relative to untreated control; assay type: functional; method in brief: as §1
Heart [9] = experiment: Antioxidant activity in ischemia-reperfusion injury exposed Wistar rat heart assessed as malondialdehyde level per gram of wet tissue at 1 uM by thiobarbituric acid test; assay type: functional; method in brief: as §1
[10] = Electrophysiological effect in New Zealand rabbit right ventricular papillary muscle assessed as action potential duration measured at 90% repolarization at 20 uM at 1 Hz stimulation frequency; assay type: functional, Oryctolagus cuniculus, Muscle tissue; method in brief: as §2
[11] = Electrophysiological effect in New Zealand rabbit right ventricular papillary muscle assessed as action potential duration measured at 50% repolarization at 20 uM at 1 Hz stimulation frequency; assay type: functional, Oryctolagus cuniculus, Muscle tissue; method in brief: as §2
[12] = Electrophysiological effect in New Zealand rabbit right ventricular papillary muscle assessed as action potential amplitude at 20 uM at 1 Hz stimulation frequency; assay type: functional, Oryctolagus cuniculus, Muscle tissue; method in brief: as §2
[13] = Electrophysiological effect in New Zealand rabbit right ventricular papillary muscle assessed as maximal rate of depolarization at 20 uM at 1 Hz stimulation frequency; assay type: functional, Oryctolagus cuniculus, Muscle tissue; method in brief: as §2
Oryctolagus cuniculus [14] = species on record: Oryctolagus cuniculus; experiment: Electrophysiological effect in New Zealand rabbit right ventricular papillary muscle assessed as resting membrane potential at 20 um at 1 Hz stimulation frequency; assay type: functional, tissue-based; details: Muscle tissue; method in brief: as §2
Oryctolagus cuniculus [15] = species on record: Oryctolagus cuniculus; experiment: Electrophysiological effect in New Zealand rabbit right ventricular papillary muscle assessed as increase in conduction time at 5 uM at 1 Hz stimulation frequency; assay type: functional, tissue-based; details: Muscle tissue; method in brief: as §2
Heart [16] = experiment: Antioxidant activity in ischemia-reperfusion injury exposed Wistar rat heart assessed as reduction of malondialdehyde level at 1 uM by thiobarbituric acid test relative to control; assay type: functional; parameters: scale not given: the % may be the effect or the level left; method in brief: as §1
Heart [17] = experiment: Toxicity in ischemia-reperfusion injury exposed Wistar rat heart assessed as induction of ventricular tachycardia at 1 uM; assay type: tissue-based; method in brief: as §1
Heart [18] = experiment: Toxicity in ischemia-reperfusion injury exposed Wistar rat heart assessed as induction of ventricular fibrillation at 1 uM; assay type: tissue-based; method in brief: as §1
Heart [19] = experiment: Antiarrhythmic activity in ischemia-reperfusion injury exposed Wistar rat heart assessed as premature ventricular beats at 30 uM relative to untreated control; assay type: functional; method in brief: as §1
Heart [20] = experiment: Antiarrhythmic activity in ischemia-reperfusion injury exposed Wistar rat heart assessed as premature ventricular beats at 100 uM relative to untreated control; assay type: functional; method in brief: as §1

Compound | Activity (Heart [1]) | Activity [2] | Activity [3] | Activity (Oryctolagus cuniculus [4]) | Activity [5] | Activity [7] | Activity (Heart [8]) | Activity (Heart [9]) | further results
CCN(CC)CC(=O)N1CCOc2c(C)c(C)cc(C)c21 | 1.3 | 200.2 V/s | 236.8 ms | -85.8 mV | 192.3 ms | 111.9 mV | 3.4% | 152 ng/g | Activity (Heart [6]): 34%
CCN(CC)CC(=O)N1CC(c2ccccc2)Oc2c(C)c(C)c(Cl)c(C)c21 (configuration not stated) | 1 | – | – | – | – | – | 1% | 118 ng/g | –
CCN(CC)CC(=O)N1CC(C)(C)Oc2c(C)c(C)c(Cl)c(C)c21 | 5.7 | 188.4 V/s | 214.4 ms | -85.3 mV | 171.6 ms | 116.2 mV | 2.1% | 143 ng/g | –
CC(C)NCC(O)c1ccc(NS(C)(=O)=O)cc1 (configuration not stated) [SOTALOL] | – | – | – | – | – | – | – | – | Activity [10]: 275 ms; Activity [11]: 219.9 ms; Activity [12]: 109.5 mV; Activity [13]: 202.4 V/s; Activity (Oryctolagus cuniculus [14]): -85.9 mV
CCOC(=O)C1(C)CN(C(=O)CN(CC)CC)c2c(C)c(Cl)c(C)c(C)c2O1 (configuration not stated) | – | 184.7 V/s | 159.5 ms | -81.5 mV | 107.7 ms | 105.1 mV | – | – | Activity (Oryctolagus cuniculus [15]): Active
CCN(CC)CC(=O)N1C[C@H](c2ccccc2)Oc2c(C)c(C)c(Cl)c(C)c21 | 4.3 | – | – | – | – | – | 1.5% | 106 ng/g | Activity (Heart [16]): 50%; Activity (Heart [17]): Toxic; Activity (Heart [18]): Toxic
CCN(CC)CC(=O)Nc1c(C)cccc1C [LIDOCAINE] | 1 | – | – | – | – | – | 3.1% | 160 ng/g | –
CCN(CC)CC(=O)N1CC(c2ccccc2)Oc2c(C)c(C)cc(C)c21 (configuration not stated) | 1 | 174.5 V/s | 210.9 ms | -82.7 mV | 175.6 ms | 115.1 mV | 0.5% | 120 ng/g | Activity (Heart [6]): 48%; Activity (Oryctolagus cuniculus [15]): Active
Cc1cccc(C)c1OCC(C)N (configuration not stated) [MEXILETINE] | – | – | – | – | – | – | – | – | Activity [10]: 180.9 ms; Activity [11]: 141 ms; Activity [12]: 105.9 mV; Activity [13]: 190.3 V/s; Activity (Oryctolagus cuniculus [14]): -85.7 mV
CCN(CC)CC(=O)N1CC(c2ccccc2)Oc2c(C)c(C)c(OC)c(C)c21 (configuration not stated) | 1 | – | – | – | – | – | 2.8% | 136 ng/g | –
CCN(CC)CC(=O)NC1CC(C)(C)Oc2c(C)c(C)c(O)c(C)c21 (configuration not stated) | – | – | – | – | – | – | – | – | Activity (Heart [19]): 9%; Activity (Heart [20]): 8%
CCCCCCC1(C)CC(NC(=O)CN(CC)CC)c2c(C)c(O)c(C)c(C)c2O1 (configuration not stated) | – | – | – | – | – | – | – | – | Activity (Heart [19]): 10%; Activity (Heart [20]): 9%
CCN(CC)CC(=O)N1C[C@@H](c2ccccc2)Oc2c(C)c(C)c(Cl)c(C)c21 | 1 | – | – | – | – | – | 0.8% | 153 ng/g | –
CCOC(=O)C1(C)CN(C(=O)CN(CC)CC)c2c(C)cc(C)c(C)c2O1 (configuration not stated) | 1 | 171.9 V/s | 201.2 ms | -86.6 mV | 161.7 ms | 110.9 mV | 3% | 88.6 ng/g | Activity (Heart [6]): 61%; Activity (Oryctolagus cuniculus [15]): Active
CCN(CC)CC(=O)N1CC(C)(C)Oc2c(C)c(C)cc(C)c21 | 5.1 | 175.4 V/s | 179.5 ms | -85.9 mV | 147.1 ms | 108.4 mV | 1.6% | 160 ng/g | Activity (Oryctolagus cuniculus [15]): Active
CCN(CC)CC(=O)NC1CC(c2ccccc2)Oc2c(C)c(C)c(O)c(C)c21 (configuration not stated) | 3.6 | – | – | – | – | – | 4.3% | 129 ng/g | Activity (Heart [6]): 45%
CCN(CC)CC(=O)N1CCOc2c(C)c(C)c(Cl)c(C)c21 | 1 | – | – | – | – | – | 3.9% | 163 ng/g | Activity (Heart [6]): 29%
